Results of several laboratories.
Protocols differ between the studies behind these lines.
Target: Mitogen-activated protein kinase kinase kinase 1 (MAP3K1, Homo sapiens, UniProt Q13233)

CN(C)c1nccc(-c2cnn3ncccc23)n1 — remaining binding (binding; 1 µM): 91%
COc1ccc2c(c1)O[C@@H](c1ccc(OC)c(OC)c1)C[C@H]2NC(=O)C1(c2ccc3c(c2)OC(F)(F)O3)CC1 — remaining binding (cell-free assay; competition with immobilised ligand; 1 µM): 77%
COc1cnc(Nc2cccc(S(N)(=O)=O)c2)nc1N1CCN(c2ccccc2)CC1 — remaining binding (binding; competition with immobilised ligand; 1 µM): 100%
CS(=O)(=O)N1CCCC(NC(=O)[C@H](CCC2CCCCC2)NC(=O)c2ccc(CNc3ncnc4c3nnn4-c3ccccc3)cc2)C1 (stereo partly shown) — remaining binding (cell-free assay; competition with immobilised ligand; 0.1 µM): 81%
CN(C)c1nccc(-c2cnc3ncccn23)n1 — remaining binding (binding; 1 µM): 100%
CCN1CCN(Cc2ccc(C(=O)Nc3ccc(C)c(Oc4ccc5c(c4)CC(=O)N5)c3)cc2C(F)(F)F)CC1 — remaining binding (binding; competition with immobilised ligand; 1 µM): 100%
Cc1cnn2ncc(-c3ccnc(N(C)C)n3)c2c1 — remaining binding (binding; 1 µM): 91%
c1cncc(-c2cccc(Nc3nccc(NC4CCCCC4)n3)c2)c1 — remaining binding (binding; competition with immobilised ligand; 10 µM): 79%
O=C(c1ccc(Nc2ncc(Cl)c(-c3cc4ccccc4s3)n2)cc1)N1CCC(N2CCCC2)CC1 — remaining binding (binding; competition with immobilised ligand; 1 µM): 79%
COc1ccnn2ncc(-c3ccnc(N(C)C)n3)c12 — remaining binding (binding; 1 µM): 100%
CNC(=O)c1ccc(Nc2ncc(C(F)(F)F)c(NCc3nccnc3N(C)S(C)(=O)=O)n2)cc1 — remaining binding (cell-free assay; competition with immobilised ligand; 0.1 µM): 100%
O=C(NCC1CCOCC1)c1n[nH]cc1NC(=O)c1c(F)cccc1F — remaining binding (binding; competition with immobilised ligand; 1 µM): 75%
CNC(=O)[C@@H]1CC[C@@H](n2c(-c3ccc4cnccc4c3)nc3ccc(C(=O)NCc4cccc(C(N)=O)c4)cc32)C1 — remaining binding (binding; competition with immobilised ligand; 1 µM): 95%
O=C(NCCCN1CCOCC1)c1ccc(Nc2ncc(Cl)c(-c3ccc(Cl)s3)n2)cc1 — remaining binding (binding; competition with immobilised ligand; 1 µM): 100%
Cc1cc(NC(=O)c2cccc(S(F)(F)(F)(F)F)c2)cc(-n2ccn3nc(-c4cccnc4)cc23)c1 — remaining binding (cell-free assay; competition with immobilised ligand; 1 µM): 90%
C[C@@H](c1ccc(-n2cnc3c(N)ncnc32)cc1)N1CCc2nn(C)c(Cc3ccccc3)c2C1=O — remaining binding (binding; competition with immobilised ligand; 0.1 µM): 60%
c1cnn2ncc(-c3ccnc(N4CCC45COC5)n3)c2c1 — remaining binding (binding; 1 µM): 76%
O=C1NC(c2ccccn2)Sc2ccccc21 (stereo not shown) — remaining binding (cell-free assay; competition with immobilised ligand; 1 µM): 55%
C[C@H]1CCN(c2nccc(-c3cnn4ncccc34)n2)C1 — remaining binding (binding; 1 µM): 83%
Cc1cc(-n2nc(Cc3cc(F)cc(C(F)(F)F)c3)nc2C)ccc1C(N)=O — remaining binding (cell-free assay; competition with immobilised ligand; 1 µM): 100%
N[C@H]1CCN(c2nccc(-c3cnn4ncccc34)n2)C1 — remaining binding (binding; 1 µM): 98%
O=C(NCCCN1CCOCC1)c1ccc(Nc2nccc(-c3cc4ccccc4s3)n2)cc1 — remaining binding (binding; competition with immobilised ligand; 1 µM): 92%
